{"source": "paper PMC5116011", "about": "(The Journal of antibiotics, 2016)", "key": {"P. aeruginosa PA01": {"system": "P. aeruginosa PA01", "test": "MIC, microbroth dilution in Mueller-Hinton broth", "assay_type": "cell-based, Pseudomonas aeruginosa", "details": "for MIC PA MH+BP/CCCP / MIC PA +: P. aeruginosa PA01; for MIC PA MH+BP/CCCP: MH broth with 30 µg/ml 2,2′-bipyridyl and 50 µg/ml CCCP; for MIC PA +: with clavulanic acid (6µg/ml); for MIC: Pseudomonas aeruginosa"}, "[1]": {"system": "E. coli ATCC 35218 (Low-level TEM-1)", "test": "MIC with and without clavulanic acid", "assay_type": "cell-based", "details": "with clavulanic acid (6 µg/ml)", "how_it_was_run": "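Mueller-Hinton broth microdilution per CLSI, run in parallel without and with the β-lactamase inhibitor clavulanic acid (6 µg/ml). MH-broth-grown inoculum was at 10^5 CFU/ml final, with test compound at 200–0.2 µg/ml final. Incubation was 37°C, 18–20 h, and the visible-growth endpoint was read. At least duplicate determinations; the mean MIC was reported.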"}, "P. mirabilis ATCC 25933": {"system": "P. mirabilis ATCC 25933", "test": "MIC, microbroth dilution in Mueller-Hinton broth", "assay_type": "cell-based", "details": "Proteus mirabilis, ATCC25933, read-out: MIC PM"}, "E. coli BW25113": {"system": "E. coli BW25113", "test": "MIC, microbroth dilution in Mueller-Hinton broth", "assay_type": "cell-based, Escherichia coli", "details": "for MIC EC MH+BP/CCCP / MIC EC +: E. coli BW25113; for MIC EC MH+BP/CCCP: MH broth with 30 µg/ml 2,2′-bipyridyl and 50 µg/ml CCCP; for MIC EC +: with clavulanic acid (6µg/ml); for MIC: Escherichia coli, BW25113, read-out: MIC EC, E. coli BW25113, Mueller-Hinton broth (Table 2)"}, "[2]": {"system": "E. coli BW25113 ΔtolC derivative JW5503-1", "test": "MIC, microbroth dilution in Mueller-Hinton broth", "assay_type": "cell-based, Escherichia coli", "details": "for MIC: Escherichia coli"}, "[3]": {"system": "E. coli BW25113 ΔampC derivative JW4111-2", "assay_type": "cell-based, Escherichia coli", "details": "for MIC: Escherichia coli, BW25113, read-out: MIC ECΔampC −"}, "S. aureus NRS 70 (MRSA)": {"system": "S. aureus NRS 70 (MRSA)", "test": "MIC, microbroth dilution in Mueller-Hinton broth", "assay_type": "cell-based", "details": "Staphylococcus aureus, MRSA|NRS70, read-out: MIC MRSA", "how_it_was_run": "(§1)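 CLSI broth microdilution in cation-adjusted Mueller-Hinton broth. Inocula were grown from MH agar colonies in MH broth, with a final inoculum of 10^5 CFU/ml. Test compound final range was 200–0.2 µg/ml, incubated 37°C for 18–20 h. MIC was the lowest concentration preventing visible growth. Runs were at least duplicate, and the mean MIC was reported.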"}, "E. faecalis ATCC33186": {"system": "E. faecalis ATCC33186", "test": "MIC, microbroth dilution in Mueller-Hinton broth", "assay_type": "cell-based", "details": "Enterococcus faecalis, ATCC33186, read-out: MIC EF", "how_it_was_run": "as §1"}, "S. pyogenes ATCC700294": {"system": "S. pyogenes ATCC700294", "test": "MIC, microbroth dilution in Mueller-Hinton broth", "assay_type": "cell-based", "details": "Streptococcus pyogenes, ATCC700294, read-out: MIC SPy", "how_it_was_run": "as §1"}, "B. subtilis ATCC23857": {"system": "B. subtilis ATCC23857", "test": "MIC, microbroth dilution in Mueller-Hinton broth", "assay_type": "cell-based", "details": "Bacillus subtilis, ATCC23857, read-out: MIC BS", "how_it_was_run": "as §1"}, "B. anthracis sterne": {"system": "B. anthracis sterne", "test": "microbe, parasite or virus in culture", "assay_type": "cell-based", "details": "Bacillus anthracis, read-out: MIC BA"}, "P. vulgaris ATCC 33420": {"system": "P. vulgaris ATCC 33420", "test": "MIC, microbroth dilution in Mueller-Hinton broth", "assay_type": "cell-based", "details": "Proteus vulgaris, ATCC33420, read-out: MIC PV"}, "[4]": {"system": "S. aureus -ATCC29213 (MSSA)", "test": "MIC, microbroth dilution in Mueller-Hinton broth", "assay_type": "cell-based", "details": "Staphylococcus aureus, read-out: MIC MSSA", "how_it_was_run": "as §1"}, "S. pneumoniae R6": {"system": "S. pneumoniae R6", "test": "MIC, microbroth dilution in Mueller-Hinton broth", "assay_type": "cell-based", "details": "Streptococcus pneumoniae, R6, read-out: MIC SP", "how_it_was_run": "as §1"}, "[5]": {"test": "Relative binding affinity", "assay_type": "physicochemical", "how_it_was_run": "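Chelator:Fe(III) stoichiometry was found by the continuous variation method. The apparent iron constant came from the drop in 460 nm absorbance of the preformed test compound–Fe(III) complex as EDTA concentration was raised. pM was calculated as –log free [Fe3+].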"}, "[6]": {"details": "cited from earlier work"}, "[7]": {"details": "BW25113, read-out: MIC ECΔtolC MH"}, "[8]": {"details": "BW25113, read-out: MIC ECΔtolC MH+BP"}}, "note": "Read-outs that look alike come from different tables or passages of the source."}
{"compound": "CC1(C)SC2C(NC(=O)C(NC(=O)C3=C(O)C(Cc4ccc(F)cc4)NC3=O)c3ccccc3)C(=O)N2C1C(=O)O", "note": "(stereo not shown) [Compound 2782]", "values": [{"measurement": "MIC PA MH+BP/CCCP", "setting": "P. aeruginosa PA01", "value": 12.5, "unit": "µg/mL"}, {"measurement": "MIC PA +", "setting": "P. aeruginosa PA01", "value": 12.5, "unit": "µg/mL"}, {"measurement": "MIC", "setting": "P. aeruginosa PA01; PA01, read-out: MIC PA", "value": 25, "unit": "µg/mL"}, {"measurement": "MIC", "setting": "P. aeruginosa PA01; PA01, read-out: MIC PA MH", "value": 25, "unit": "µg/mL"}, {"measurement": "MIC", "setting": "P. aeruginosa PA01; PA01, read-out: MIC PA MH+BP", "value": 25, "unit": "µg/mL"}, {"measurement": "MIC", "setting": "P. aeruginosa PA01; PA01, read-out: MIC PA MH+CCCP", "value": 12.5, "unit": "µg/mL"}, {"measurement": "MIC ATCC 35218 (Low-level TEM-1) + CLV", "setting": "[1]", "value": 25, "unit": "µg/mL"}, {"measurement": "MIC", "setting": "P. mirabilis ATCC 25933", "value": 12.5, "unit": "µg/mL"}, {"measurement": "MIC EC MH+BP/CCCP", "setting": "E. coli BW25113", "value": 3.13, "unit": "µg/mL"}, {"measurement": "MIC EC +", "setting": "E. coli BW25113", "value": 3.13, "unit": "µg/mL"}, {"measurement": "MIC", "setting": "E. coli BW25113", "value": 25, "unit": "µg/mL"}, {"measurement": "MIC", "setting": "[2]; BW25113, read-out: MIC ECΔtolC", "value": 1.56, "unit": "µg/mL"}, {"measurement": "MIC", "setting": "[2]; [7]", "value": 1.56, "unit": "µg/mL"}, {"measurement": "MIC", "setting": "[2]; [8]", "value": 3.13, "unit": "µg/mL"}, {"measurement": "MIC ECΔtolC MH+BP/CCCP", "setting": "[2]", "value": 1.56, "unit": "µg/mL"}, {"measurement": "MIC ECΔtolC MH+CCCP", "setting": "[2]", "value": 1.56, "unit": "µg/mL"}, {"measurement": "MIC", "setting": "[3]", "value": 6.25, "unit": "µg/mL"}, {"measurement": "MIC ECΔampC +", "setting": "[3]", "value": 3.13, "unit": "µg/mL"}, {"measurement": "MIC", "setting": "S. aureus NRS 70 (MRSA)", "value": 12.5, "unit": "µg/mL"}, {"measurement": "MIC", "setting": "E. faecalis ATCC33186", "value": 6.25, "unit": "µg/mL"}, {"measurement": "MIC", "setting": "S. pyogenes ATCC700294", "value": 0.78, "unit": "µg/mL"}, {"measurement": "MIC", "setting": "B. subtilis ATCC23857", "value": 1.56, "unit": "µg/mL"}, {"measurement": "MIC", "setting": "B. anthracis sterne", "value": 3.13, "unit": "µg/mL"}, {"measurement": "MIC", "setting": "P. vulgaris ATCC 33420", "value": 12.5, "unit": "µg/mL"}, {"measurement": "MIC", "setting": "[4]", "value": 0.39, "unit": "µg/mL"}, {"measurement": "MIC", "setting": "S. pneumoniae R6", "value": 0.39, "unit": "µg/mL"}]}
{"compound": "CC1(C)SC2C(NC(=O)C(NC(=O)C3=C(O)C(Cc4ccsc4)NC3=O)c3ccccc3)C(=O)N2C1C(=O)O", "note": "(stereo not shown) [Compound 2916]", "values": [{"measurement": "MIC PA MH+BP/CCCP", "setting": "P. aeruginosa PA01", "value": 6.25, "unit": "µg/mL"}, {"measurement": "MIC PA +", "setting": "P. aeruginosa PA01", "value": 6.25, "unit": "µg/mL"}, {"measurement": "MIC", "setting": "P. aeruginosa PA01; PA01, read-out: MIC PA", "value": 25, "unit": "µg/mL"}, {"measurement": "MIC", "setting": "P. aeruginosa PA01; PA01, read-out: MIC PA MH", "value": 25, "unit": "µg/mL"}, {"measurement": "MIC", "setting": "P. aeruginosa PA01; PA01, read-out: MIC PA MH+BP", "value": 25, "unit": "µg/mL"}, {"measurement": "MIC", "setting": "P. aeruginosa PA01; PA01, read-out: MIC PA MH+CCCP", "value": 12.5, "unit": "µg/mL"}, {"measurement": "MIC ATCC 35218 (Low-level TEM-1) + CLV", "setting": "[1]", "value": 25, "unit": "µg/mL"}, {"measurement": "MIC", "setting": "P. mirabilis ATCC 25933", "value": 6.25, "unit": "µg/mL"}, {"measurement": "MIC EC MH+BP/CCCP", "setting": "E. coli BW25113", "value": 12.5, "unit": "µg/mL"}, {"measurement": "MIC EC +", "setting": "E. coli BW25113", "value": 12.5, "unit": "µg/mL"}, {"measurement": "MIC", "setting": "E. coli BW25113", "value": 50, "unit": "µg/mL"}, {"measurement": "MIC", "setting": "[2]; BW25113, read-out: MIC ECΔtolC", "value": 1.56, "unit": "µg/mL"}, {"measurement": "MIC", "setting": "[2]; [7]", "value": 1.56, "unit": "µg/mL"}, {"measurement": "MIC", "setting": "[2]; [8]", "value": 1.56, "unit": "µg/mL"}, {"measurement": "MIC ECΔtolC MH+BP/CCCP", "setting": "[2]", "value": 0.78, "unit": "µg/mL"}, {"measurement": "MIC ECΔtolC MH+CCCP", "setting": "[2]", "value": 0.78, "unit": "µg/mL"}, {"measurement": "MIC", "setting": "[3]", "value": 6.25, "unit": "µg/mL"}, {"measurement": "MIC ECΔampC +", "setting": "[3]", "value": 3.13, "unit": "µg/mL"}, {"measurement": "MIC", "setting": "S. aureus NRS 70 (MRSA)", "value": 50, "unit": "µg/mL"}, {"measurement": "MIC", "setting": "E. faecalis ATCC33186", "value": 25, "unit": "µg/mL"}, {"measurement": "MIC", "setting": "S. pyogenes ATCC700294", "value": 0.39, "unit": "µg/mL"}, {"measurement": "pM (–log [Fe^3+])", "setting": "[5]; 10^−5 M total iron chelator and 10^−6 M total Fe^3+ at pH 7.4", "value": 20.3}, {"measurement": "apparent binding constant (Kd, app) for iron (III)", "setting": "[5]; EDTA competition, MeOH:Tris buffer, pH 7.4 (98:2), 3:1 complex", "value": "0.55 × 10^−29 M^3"}, {"measurement": "MIC", "setting": "B. subtilis ATCC23857", "value": 1.56, "unit": "µg/mL"}, {"measurement": "MIC", "setting": "B. anthracis sterne", "value": 1.56, "unit": "µg/mL"}, {"measurement": "MIC", "setting": "P. vulgaris ATCC 33420", "value": 6.25, "unit": "µg/mL"}, {"measurement": "MIC", "setting": "[4]", "value": "< 0.2", "unit": "µg/mL"}, {"measurement": "MIC", "setting": "S. pneumoniae R6", "value": "< 0.2", "unit": "µg/mL"}]}
{"compound": "O=C(N[C@H]1COC(=O)[C@@H](NC(=O)c2cccc(O)c2O)COC(=O)[C@@H](NC(=O)c2cccc(O)c2O)COC1=O)c1cccc(O)c1O", "note": "[enterobactin]", "values": [{"measurement": "pM", "setting": "[6]; E. coli enterobactin, ref [42]", "value": 35.6}]}
{"compound": "CN1[C@@H]([C@H]2CSC(c3ccccc3O)=N2)SC[C@H]1C(=O)O", "note": "[pyochelin]", "values": [{"measurement": "pM", "setting": "[6]; pyochelin, ref [43], [44]", "value": 6}, {"measurement": "Kd", "setting": "[6]; read-out: Kd for iron, pyochelin, ref [43], [44]", "value": 10, "unit": "µM"}]}
{"compound": "pyoverdin", "values": [{"measurement": "pM", "setting": "[6]; P. aeruginosa pyoverdin, ref [45], [46]", "value": 27}]}
